The values that follow come from ChEMBL document CHEMBL1759907, “Identification and optimization of tetrahydro-2H-3-benzazepin-2-ones as squalene synthase inhibitors” (Bioorg Med Chem Lett, 2011).

Molecules are shown by their SMILES. A value given as a limit tells only on which side of the number the result lay.

The target of one data set is T1, Squalene synthase (Homo sapiens, UniProt P37268).
T1 sequence (P37268 whole entry): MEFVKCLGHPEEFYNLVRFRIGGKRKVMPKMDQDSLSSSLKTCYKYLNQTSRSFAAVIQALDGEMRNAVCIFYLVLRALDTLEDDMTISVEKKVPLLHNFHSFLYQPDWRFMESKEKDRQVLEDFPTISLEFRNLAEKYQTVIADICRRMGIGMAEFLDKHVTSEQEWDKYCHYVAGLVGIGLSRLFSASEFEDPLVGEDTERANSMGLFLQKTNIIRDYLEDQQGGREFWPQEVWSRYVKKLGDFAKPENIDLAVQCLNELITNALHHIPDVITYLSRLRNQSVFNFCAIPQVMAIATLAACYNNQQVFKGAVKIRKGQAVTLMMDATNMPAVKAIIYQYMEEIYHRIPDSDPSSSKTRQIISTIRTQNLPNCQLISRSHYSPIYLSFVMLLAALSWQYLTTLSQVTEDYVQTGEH
Put plainly: Inhibition of squalene synthase assessed as conversion of […] to [3H]squalene after 10 mins by scintillation counting. An outline of the steps: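 Reaction started with farnesyl pyrophosphate plus 0.2 nM trans,trans-[1-3H]-FPP and run for 10 min at 37 °C. Extracted with chloroform/methanol/5 N NaOH, adjusted to 2 mM squalene; organic phase counted by scintillation. Mean of three experiments.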

Data set [1] is described as follows: Metabolic stability in human liver microsomes assessed as compound remaining after 60 mins. Conditions: read-out: Stability. The class given is ADME, Microsome.
In another data set the test system is Mus musculus. Put plainly: Inhibition of hepatic cholesterol biosynthesis in NMRI mouse at 3 mg/kg, po administered 1 hr before administering [14C]mevalonate as substrate measured after 10 mins. Type of data set: functional.

Turning to `CC(C)C[C@H]1C(=O)N(CC(=O)O)C[C@H](c2ccccc2Cl)c2cc(Cl)ccc21` (racemic), the IC50 at Squalene synthase was found to be 3300 nM. Further, in data set [1], the remaining at 1 h is 60%.
Consider `COc1ccccc1[C@H]1CN(CC(=O)N2CCC(C(=O)O)CC2)C(=O)[C@H](CC(C)C)c2ccc(Cl)cc21` (racemic), for which the 50% inhibitory concentration (IC50) at Squalene synthase turned out to be 500 nM. In data set [1], the remaining at 1 h is 72%. Besides, the inhibition in vivo at 3 mg/kg in the data set on Mus musculus turned out to be 39%.
As for `CC(C)C[C@H]1C(=O)N(CC(=O)NCCCCCC(=O)O)C[C@H](c2ccccc2Cl)c2cc(Cl)ccc21` (racemic), the IC50 at Squalene synthase came to 2400 nM.
Turning to `CC(C)C[C@H]1C(=O)N(CC(=O)O)C[C@H](c2ccccc2Br)c2cc(Cl)ccc21` (racemic), on Squalene synthase, the IC50 worked out at 2200 nM.
In the case of `CC(C)(O)C[C@H]1C(=O)N(CC(=O)O)C[C@H](c2ccccc2Cl)c2cc(Cl)ccc21` (racemic), the IC50 on Squalene synthase was above 20000 nM.
As to `CC(C)C[C@H]1C(=O)N(CC(=O)N2CCC(CC(=O)O)CC2)C[C@H](c2ccccc2Cl)c2cc(Cl)ccc21` (racemic), the IC50 on Squalene synthase turned out to be 1400 nM. The remaining at 1 h in data set [1] was 70%. Besides, the inhibition in vivo at 3 mg/kg with Mus musculus stood at 25%.
As to `COc1ccccc1[C@H]1CN(CC(=O)N2CCCCC2)C(=O)[C@H](CC(C)C)c2ccc(Cl)cc21` (racemic), at Squalene synthase, the concentration for half-maximal inhibition (IC50) was 370 nM. The remaining at 1 h in data set [1] came to 2%.
As for `COc1cccc([C@@H]2CN(CC(=O)N3CCC(C(=O)O)CC3)C(=O)[C@H](CC(C)C)c3ccc(Cl)cc32)c1OC`, the IC50 at Squalene synthase worked out at 220 nM. Besides, the remaining at 1 h in data set [1] was determined as 89%. Further, at 3 mg/kg the inhibition in vivo with Mus musculus was 47%.
Take `COc1cccc([C@H]2CN(CC(=O)N3CCC(C(=O)O)CC3)C(=O)[C@H](CC(C)C)c3ccc(Cl)cc32)c1OC` (racemic): the IC50 at Squalene synthase is 450 nM. Also, the remaining at 1 h in data set [1] is 78%.
With `CC(C)C[C@H]1C(=O)N(CC(=O)O)C[C@H](c2ccccc2Cl)c2cc(F)ccc21` (racemic), the IC50 at Squalene synthase is above 20000 nM.
For the molecule `CC(C)C[C@H]1C(=O)N(CC(=O)O)C[C@H](c2ccccc2Cl)c2ccccc21` (racemic), the IC50 at Squalene synthase is above 20000 nM.
For the molecule `COc1cccc([C@H]2CN(CC(=O)O)C(=O)[C@H](CC(C)C)c3ccc(Cl)cc32)c1OC` (racemic), the IC50 on Squalene synthase came out at 1200 nM.
Turning to `Cc1ccc2c(c1)[C@@H](c1ccccc1Cl)CN(CC(=O)O)C(=O)[C@@H]2CC(C)C` (racemic), the 50% inhibitory concentration (IC50) at Squalene synthase was above 20000 nM.
As to `COc1ccccc1[C@H]1CN(CC(=O)O)C(=O)[C@H](CC(C)C)c2ccc(Cl)cc21` (racemic), on Squalene synthase, the 50% inhibitory concentration (IC50) amounted to 1900 nM.
With `CC(C)C[C@H]1C(=O)N(CC(=O)N2CCC(C(=O)O)CC2)C[C@H](c2ccccc2Cl)c2cc(Cl)ccc21` (racemic), the IC50 at Squalene synthase was 930 nM. Further, the remaining at 1 h in data set [1] worked out at 53%. For the same molecule, at 3 mg/kg the inhibition in vivo with Mus musculus was 25%.
On to `O=C(O)CN1C[C@H](c2ccccc2Cl)c2cc(Cl)ccc2[C@@H](Cc2ccccc2)C1=O` (racemic), for which the IC50 on Squalene synthase was above 20000 nM.
The same measure, in the same setting: the same measure for `CCOC(=O)CN1C[C@H](c2ccccc2Cl)c2cc(Cl)ccc2[C@@H](CC(C)C)C1=O` (racemic): above 20000 nM.
Still for that read-out and setting: the same measure for `CC(C)C[C@H]1C(=O)N(CC(=O)O)C[C@H](c2ccccc2)c2cc(Cl)ccc21` (racemic): 15300 nM; for `COc1cccc([C@H]2CN(CC(=O)N3CCC(C(=O)O)CC3)C(=O)[C@@H](CC(C)C)c3ccc(Cl)cc32)c1OC`: above 20000 nM; for `C=C(C)C[C@H]1C(=O)N(CC(=O)O)C[C@H](c2ccccc2Cl)c2cc(Cl)ccc21` (racemic): 5500 nM.

Broadly, the IC50 is the concentration at which inhibition is half-maximal. As usually defined, the inhibition in vivo is the share of the control response that was lost under treatment. Read a low inhibition in vivo as a weak effect.
